Experimental data as given in ChEMBL document CHEMBL1944507, “Structure-activity relationships for amide-, carbamate-, and urea-linked analogues of the tuberculosis drug (6S)-2-nitro-6-{[4-(trifluoromethoxy)benzyl]oxy}-6,7-dihydro-5H-imidazo[2,1-b][1,3]oxazine (PA-824)” (J Med Chem, 2012).
In brackets after ≈: the same amount, converted by molar mass.

Test system: not listed separately
Assay: Kinetic solubility of the compound in water at pH 7 by HPLC analysis
Type: physicochemical
Settings: read-out: Kinetic_solubility

Row | SMILES | solubility kinetic [µg/mL]
1 | CN(Cc1ccc(OC(F)(F)F)cc1)C1CCN(C(=O)O[C@@H]2COc3nc([N+](=O)[O-])cn3C2)CC1 | 11 (≈ 22 µM)
2 | CN(C(=O)c1ccc(OC(F)(F)F)cc1)[C@@H]1COc2nc([N+](=O)[O-])cn2C1 | 17 (≈ 44 µM)
3 | O=C(CO[C@@H]1COc2nc([N+](=O)[O-])cn2C1)Nc1ccc(OC(F)(F)F)cc1 | 68 (≈ 169 µM)
4 | O=C(O[C@@H]1COc2nc([N+](=O)[O-])cn2C1)N1CCC(Oc2ccc(C(F)(F)F)nc2)CC1 | 94 (≈ 206 µM)
5 | O=C(Cc1ccc(-c2ccc(OC(F)(F)F)cc2)cc1)N[C@@H]1COc2nc([N+](=O)[O-])cn2C1 | 1.8 (≈ 3.89 µM)
6 | CN([C@@H]1COc2nc([N+](=O)[O-])cn2C1)S(=O)(=O)c1ccc(OC(F)(F)F)cc1 | 15 (≈ 35.5 µM)
7 | O=C(Nc1ccc(OC(F)(F)F)cc1)N[C@@H]1COc2nc([N+](=O)[O-])cn2C1 | 93 (≈ 240 µM)
8 | O=C(COc1ccc(-c2ccc(OC(F)(F)F)cc2)cc1)N[C@@H]1COc2nc([N+](=O)[O-])cn2C1 | 0.96 (≈ 2.01 µM)
9 | O=[N+]([O-])c1cn2c(n1)OC[C@@H](NS(=O)(=O)c1ccc(OC(F)(F)F)cc1)C2 | 6.1 (≈ 14.9 µM)
10 | O=C(Nc1cccc(-c2ccc(OC(F)(F)F)cc2)c1)N[C@@H]1COc2nc([N+](=O)[O-])cn2C1 | 3 (≈ 6.47 µM)
11 | O=C(N[C@@H]1COc2nc([N+](=O)[O-])cn2C1)c1ccc(OC(F)(F)F)cc1 | 109 (≈ 293 µM)
12 | O=C(NCc1ccc(-c2ccc(OC(F)(F)F)cc2)cc1)N[C@@H]1COc2nc([N+](=O)[O-])cn2C1 | 0.94 (≈ 1.97 µM)
13 | O=C(COc1ccc(OC(F)(F)F)cc1)N[C@@H]1COc2nc([N+](=O)[O-])cn2C1 | 43 (≈ 107 µM)
14 | O=C(Nc1cccc(-c2ccc(C(F)(F)F)nc2)c1)O[C@@H]1COc2nc([N+](=O)[O-])cn2C1 | 5.8 (≈ 12.9 µM)
15 | O=C(Nc1ccc(OC(F)(F)F)cc1)O[C@@H]1COc2nc([N+](=O)[O-])cn2C1 | 5.4 (≈ 13.9 µM)

Test system: not listed separately
Assay: Ratio AUC (0 to infinity) in CD-1 mouse lung to AUC (0 to infinity) in CD-1 mouse plasma at 40 mg/kg, po
Type: ADME, organism-based
Set-up: dose 40 mg/kg, route oral
Settings: read-out: Ratio AUC
How it was run: (§1)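 CD-1 mice given a single oral dose of 40 mg/kg, suspended in 0.5% carboxymethylcellulose/0.08% Tween 80 in water. Plasma and lung samples quantified by LC-MS/MS. AUC extrapolated to infinity. Lung/plasma ratio is lung AUC divided by plasma AUC.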

Row | SMILES | Kp
16 | O=C(Nc1ccc(OC(F)(F)F)cc1)O[C@@H]1COc2nc([N+](=O)[O-])cn2C1 | 1.5

Test system: not listed separately
Assay: AUC (0 to infinity) in CD-1 mouse lung at 40 mg/kg, po
Type: ADME, organism-based
Set-up: dose 40 mg/kg, route oral, time infinity
Settings: not given
How it was run: as §1

Row | SMILES | AUC(0-inf) [ng·h/mL]
17 | O=C(Nc1ccc(OC(F)(F)F)cc1)O[C@@H]1COc2nc([N+](=O)[O-])cn2C1 | 43300

Test system: not listed separately
Assay: Cmax in CD-1 mouse lung at 40 mg/kg, po
Type: ADME, organism-based
Set-up: dose 40 mg/kg, route oral
Settings: not given
How it was run: as §1

Row | SMILES | Cmax [ng/mL]
18 | O=C(Nc1ccc(OC(F)(F)F)cc1)O[C@@H]1COc2nc([N+](=O)[O-])cn2C1 | 3800

Test system: not listed separately
Assay: Metabolic stability of the compound in CD-1 mouse liver microsomes assessed as compound remaining after 1 hr
Type: ADME, Microsome
Settings: read-out: Stability
How it was run: (§2)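 Pooled human or CD-1 mouse liver microsomes incubated with compound for 1 h. Percentage of compound remaining calculated from analyte/internal standard peak area ratios.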

Row | SMILES | remaining at 1 h [%]
19 | O=C(CO[C@@H]1COc2nc([N+](=O)[O-])cn2C1)Nc1ccc(OC(F)(F)F)cc1 | 85
20 | O=C(Nc1cccc(-c2ccc(OC(F)(F)F)cc2)c1)N[C@@H]1COc2nc([N+](=O)[O-])cn2C1 | 88
21 | O=C(Nc1cccc(-c2ccc(C(F)(F)F)nc2)c1)O[C@@H]1COc2nc([N+](=O)[O-])cn2C1 | 80
22 | O=C(Nc1ccc(OC(F)(F)F)cc1)O[C@@H]1COc2nc([N+](=O)[O-])cn2C1 | 89

Test system: Mycobacterium tuberculosis
Assay: Antimicrobial activity against Mycobacterium tuberculosis infected in BALB/c mouse assessed as fold reduction in lung CFU at 100 mg/kg, po administered 11 days after post infection qd for 5 days per week for 3 weeks relative to PA-824
Type: functional
Settings: not given
How it was run: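 Groups of 7 M. tb-infected BALB/c mice dosed orally at 100 mg/kg daily, 5 days/week for 3 weeks, starting on day 11 postinfection. Readout is the average lung CFU reduction in treated mice divided by the average CFU reduction in mice given the reference nitroimidazooxazine.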

Row | SMILES | fold change (FC)
23 | O=C(CO[C@@H]1COc2nc([N+](=O)[O-])cn2C1)Nc1ccc(OC(F)(F)F)cc1 | 0.33
24 | O=C(Nc1cccc(-c2ccc(OC(F)(F)F)cc2)c1)N[C@@H]1COc2nc([N+](=O)[O-])cn2C1 | <0.01
25 | O=C(Nc1cccc(-c2ccc(C(F)(F)F)nc2)c1)O[C@@H]1COc2nc([N+](=O)[O-])cn2C1 | 0.02
26 | O=C(Nc1ccc(OC(F)(F)F)cc1)O[C@@H]1COc2nc([N+](=O)[O-])cn2C1 | 0.39

Test system: not listed separately
Assay: Half life in CD-1 mouse lung at 40 mg/kg, po
Type: ADME, organism-based
Set-up: dose 40 mg/kg, route oral
Settings: not given
How it was run: as §1

Row | SMILES | half-life [h]
27 | O=C(Nc1ccc(OC(F)(F)F)cc1)O[C@@H]1COc2nc([N+](=O)[O-])cn2C1 | 4.1

Test system: not listed separately
Assay: Cmax in CD-1 mouse plasma at 40 mg/kg, po
Type: ADME, organism-based
Set-up: dose 40 mg/kg, route oral
Settings: not given
How it was run: as §1

Row | SMILES | Cmax [ng/mL]
28 | O=C(Nc1ccc(OC(F)(F)F)cc1)O[C@@H]1COc2nc([N+](=O)[O-])cn2C1 | 1400

Test system: not listed separately
Assay: AUC (0 to infinity) in CD-1 mouse plasma at 40 mg/kg, po
Type: ADME, organism-based
Set-up: dose 40 mg/kg, route oral, time infinity
Settings: not given
How it was run: as §1

Row | SMILES | AUC(0-inf) [ng·h/mL]
29 | O=C(Nc1ccc(OC(F)(F)F)cc1)O[C@@H]1COc2nc([N+](=O)[O-])cn2C1 | 28500

Test system: not listed separately
Assay: Metabolic stability of the compound in human liver microsomes assessed as compound remaining after 1 hr
Type: ADME, Microsome
Settings: read-out: Stability
How it was run: as §2

Row | SMILES | remaining at 1 h [%]
30 | O=C(CO[C@@H]1COc2nc([N+](=O)[O-])cn2C1)Nc1ccc(OC(F)(F)F)cc1 | 100
31 | O=C(Nc1cccc(-c2ccc(OC(F)(F)F)cc2)c1)N[C@@H]1COc2nc([N+](=O)[O-])cn2C1 | 86
32 | O=C(Nc1cccc(-c2ccc(C(F)(F)F)nc2)c1)O[C@@H]1COc2nc([N+](=O)[O-])cn2C1 | 89
33 | O=C(Nc1ccc(OC(F)(F)F)cc1)O[C@@H]1COc2nc([N+](=O)[O-])cn2C1 | 88

Test system: Mycobacterium tuberculosis
Assay: Antimicrobial activity against Mycobacterium tuberculosis infected in BALB/c mouse assessed as fold reduction in lung CFU at 100 mg/kg, po administered 70 days after post infection qd for 5 days per week for 3 weeks relative to OPC-67683
Type: functional
Settings: not given
How it was run: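 Chronic infection model in M. tb-infected BALB/c mice: oral dosing at 100 mg/kg daily, 5 days/week for 3 weeks, beginning about 70 days postinfection. Result expressed as fold lung CFU reduction relative to the reference drug.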

Row | SMILES | fold change (FC)
34 | O=C(Nc1ccc(OC(F)(F)F)cc1)O[C@@H]1COc2nc([N+](=O)[O-])cn2C1 | 0.02

Test system: not listed separately
Assay: Half life in CD-1 mouse plasma at 40 mg/kg, po
Type: ADME, organism-based
Set-up: dose 40 mg/kg, route oral
Settings: not given
How it was run: as §1

Row | SMILES | half-life [h]
35 | O=C(Nc1ccc(OC(F)(F)F)cc1)O[C@@H]1COc2nc([N+](=O)[O-])cn2C1 | 9.8
